Our source for the IC50 and Ki values is ChEMBL document CHEMBL1134486, “Synthesis and biological evaluation of purine-containing butenolides” (J Med Chem, 2001).

Structures are written as SMILES. Some results are limits rather than exact numbers.

The subject of experiment [1] is HeLa. Kind of experiment: Ability to inhibit cytopathogenicity of herpes simplex type 1 virus (KOS) in HeLa cell culture. The format is functional, cell-based. Conditions: Homo sapiens. The method in brief:
(§1)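 Inhibition of virus-induced cytopathogenicity measured in HeLa cell culture; IC50 derived by linear regression, mean of duplicate determinations.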
Background: Cytopathic effects are the visible damage that an infection or toxin causes in cultured cells.

A further experiment concerns L1210. The experiment in a line: Anticancer activity carried out in vitro against murine leukemia L1210. The format is functional, cell-based. Conditions: Mus musculus. The method in brief: (§2)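 Cells grown in DMEM with 10% FBS, 2.0 mM glutamine, penicillin/streptomycin, 5% CO2, 37 °C; exponential-phase cells (200 cells/mL) given compounds at various concentrations, counted at 24, 48, 72 h; IC50 for 50% proliferation inhibition at 72 h from dose-response curves of two independent experiments.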

The subject of experiment [2] is HeLa. Kind of experiment: Ability to inhibit cytopathogenicity of thymidine kinase-positive(TK+) strain of Varicella zoster virus (YS) in HeLa cell culture. The format is functional, cell-based. Conditions: Homo sapiens. The method in brief: as §1
The subject of experiment [3] is HeLa. The experiment in a line: Ability to inhibit cytopathogenicity of thymidine kinase-deficient (TK-) strain of Varicella zoster virus (YS/R) in HeLa cell culture. The format is functional, cell-based. Conditions: Homo sapiens. The method in brief:
as §1

The test system of a further experiment is P388. The experiment in a line: Anticancer activity carried out in vitro against murine leukemia P388. The format is functional, cell-based. As to conditions: Mus musculus. A digest of the protocol: as §2
Experiment [4] in a line: Anticancer activity carried out in vitro against human T-lymphocyte CEM/0. The format is functional. As to conditions: CCRF-CEM. The method in brief:
as §2

Experiment [5] can be described thus: Anticancer activity carried out in vitro against human T-lymphocyte Molt4/C8. The format is functional, cell-based. Conditions: MOLT-4. The method in brief:
as §2

The next experiment has as its system MCF7. Kind of experiment: Anticancer activity carried out in vitro against breast carcinoma MCF-7. The format is functional, cell-based. As to conditions: Homo sapiens. The method in brief: as §2
Experiment [6] has as its system HeLa. Kind of experiment: Concentration required to cause microscopically visible change or disruption in about 50% of cell sheet of HeLa cells. The format is functional, cell-based, Homo sapiens. A digest of the protocol:
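HeLa cells exposed to compounds at different concentrations; toxicity scored as morphological change, value is concentration causing microscopically visible change or disruption in about 50% of the cell sheet; mean of duplicate determinations.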

Another experiment has as its target T1, Adenosine deaminase (Bos taurus, UniProt P56658).
T1 sequence (P56658 whole entry): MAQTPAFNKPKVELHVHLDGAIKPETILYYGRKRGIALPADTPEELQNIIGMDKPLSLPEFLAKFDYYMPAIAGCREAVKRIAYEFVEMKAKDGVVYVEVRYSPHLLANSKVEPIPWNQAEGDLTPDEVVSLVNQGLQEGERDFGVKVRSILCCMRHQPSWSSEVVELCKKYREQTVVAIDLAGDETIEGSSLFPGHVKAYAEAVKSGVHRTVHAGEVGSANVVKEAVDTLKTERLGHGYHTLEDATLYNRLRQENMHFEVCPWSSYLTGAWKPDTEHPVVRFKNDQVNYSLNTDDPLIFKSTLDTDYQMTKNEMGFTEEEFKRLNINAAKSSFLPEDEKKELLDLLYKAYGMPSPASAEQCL
The experiment in a line: Rate of deamination in the presence of calf mucosal adenosine deaminase (ADA). A digest of the protocol:
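Deamination rates followed with calf mucosal ADA (EC 3.5.4.4) in buffer solutions; Km and Vmax relative to adenosine as substrate; inhibition (Ki) assessed with adenosine as substrate.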

For experiment [7], the system named is HeLa. The experiment in a line: Ability to inhibit cytopathogenicity of herpes simplex type 2 virus (G) in HeLa cell culture. Conditions: Homo sapiens.

As for `COC1=C(OC)C(O)(CCn2cnc3c(Cl)ncnc32)OC1=O` (racemic), the IC50 was greater than 128 µM with HeLa [1]; greater than 120 µM with L1210; greater than 128 µM in the experiment with HeLa [2]; greater than 128 µM with HeLa [3]; greater than 120 µM in the experiment on P388; greater than 120 µM in experiment [4]. In addition, the concentration for half-maximal inhibition (IC50) in [5] was greater than 120 µM; in the experiment with MCF7, greater than 120 µM; in the experiment with HeLa [6] (Homo sapiens, HeLa), 149 µM.

Turning to `O=C1O/C(=C/Cn2cnc3c(Cl)ncnc32)C(OCc2ccc([N+](=O)[O-])cc2)=C1OCc1ccc([N+](=O)[O-])cc1`, the IC50 with HeLa [1] was 28.4 µM; in the experiment with L1210 it was greater than 120 µM; in the experiment on HeLa [2], 37.5 µM; in the experiment on HeLa [3], 34.7 µM; with P388, greater than 120 µM; in experiment [4], greater than 120 µM. Further, the half-maximal inhibitory concentration (IC50) was greater than 120 µM in experiment [5]; greater than 120 µM in the experiment on MCF7; 17 µM in the experiment on HeLa [6] (Homo sapiens, HeLa).

Consider `COC1=C(OC)/C(=C/Cn2cnc3c(N)ncnc32)OC1=O`, for which the IC50 was 14.5 µM in the experiment on HeLa [1]; 93.4 µM with L1210; 12.8 µM in the experiment on HeLa [2]; 6.07 µM with HeLa [3]; 2.67 µM in the experiment with P388; 84.5 µM in [4]. Also, the IC50 in experiment [5] is 78.5 µM; in the experiment on MCF7 it was greater than 120 µM; in the experiment on HeLa [6] (Homo sapiens, HeLa), 42.4 µM. For the same molecule, the inhibitory constant (Ki) at Adenosine deaminase is 316 µM.

Turning to `COC1=C(OC)C(O)(CCn2cnc3c(Cl)ncnc32)OC1=O` (stereo in doubt; (-)-4), in the experiment on HeLa [6] (hela), the IC50 is 132 µM.

For the molecule `Nc1ccn([C@@H]2O[C@H](CO)[C@@H](O)[C@@H]2O)c(=O)n1` [CYTARABINE], the IC50 in the experiment on L1210 came to 0.17 µM; in the experiment with P388, 0.14 µM; in experiment [4] it was 0.78 µM; in experiment [5], 0.65 µM; in the experiment on MCF7, 1.03 µM.

Consider `COC1=C(OCc2ccc([N+](=O)[O-])cc2)C(=O)O/C1=C/Cn1cnc2c(Cl)ncnc21`, for which the IC50 stood at 7.24 µM in the experiment with HeLa [1]; 6.03 µM with L1210; 6.32 µM in the experiment with HeLa [2]; 0.89 µM with HeLa [3]; 7.42 µM in the experiment on P388; 5.04 µM in experiment [4]. For the same molecule, the IC50 in [5] is 6.16 µM; in the experiment with MCF7, 14.2 µM; in the experiment on HeLa [6] (Homo sapiens, HeLa), 20.2 µM.

Turning to `COC1=C(OC)/C(=C/Cn2cnc3c(Cl)ncnc32)OC1=O`, the IC50 in the experiment on HeLa [1] turned out to be 10.9 µM; in the experiment on L1210, 4.52 µM; in the experiment with HeLa [2], 5.92 µM; in the experiment with HeLa [3], 1.62 µM; with P388, 8.12 µM; in experiment [4], 4.71 µM. Moreover, the IC50 in experiment [5] is 5.97 µM; in the experiment on MCF7, 16.9 µM; with HeLa [6] (Homo sapiens, HeLa) it was 23.4 µM.

`COC1=C(OC)/C(=C/C(n2cnc3c(Cl)ncnc32)P(=O)(OC)OC)OC1=O` (stereo not given): the half-maximal inhibitory concentration (IC50) with HeLa [1] was determined as 13.2 µM; in the experiment on L1210, 16.2 µM; in the experiment on HeLa [2], 10.2 µM; with HeLa [3], 5.03 µM; with P388 it was 14.3 µM; in experiment [4] it was 96 µM. For the same molecule, the 50% inhibitory concentration (IC50) was 12.5 µM in experiment [5]; 90.1 µM in the experiment with MCF7; 28.1 µM with HeLa [6] (Homo sapiens, HeLa).

Consider `COC1=C(OCc2ccc([N+](=O)[O-])cc2)/C(=C\Cn2cnc3c(Cl)ncnc32)OC1=O`, for which the IC50 in the experiment on HeLa [1] is 9.83 µM; in the experiment on L1210, 5.81 µM; in the experiment on HeLa [2], 4.4 µM; in the experiment on HeLa [3] it was 1.03 µM; in the experiment on P388, 6.49 µM; in [4] it was 3.98 µM. Besides, the IC50 turned out to be 7.35 µM in experiment [5]; 15.4 µM in the experiment with MCF7; 19.3 µM with HeLa [6] (Homo sapiens, HeLa).

As for `Nc1nc2c(ncn2COCCO)c(=O)[nH]1` [ACYCLOVIR], the IC50 in the experiment on HeLa [1] amounted to 0.11 µM; with HeLa [2] it was 8.71 µM; in the experiment with HeLa [3], 26.4 µM; in the experiment on HeLa [6] (Homo sapiens, HeLa), 254 µM; with HeLa [7], 190 nM.

Take `COC1=C(OC)C(O)(CCn2cnc3c(N)ncnc32)OC1=O` (stereo not given): the IC50 with HeLa [1] was greater than 128 µM; with L1210 it was greater than 120 µM; in the experiment on HeLa [2] it was greater than 128 µM; in the experiment with HeLa [3] it was greater than 128 µM; in the experiment on P388, greater than 120 µM; in [4] it was greater than 120 µM. For the same molecule, the IC50 in [5] was greater than 120 µM; in the experiment with MCF7, greater than 120 µM; with HeLa [6] (Homo sapiens, HeLa), 157 µM. Besides, on Adenosine deaminase, the Ki is greater than 800 µM.

What is called IC50 is the concentration needed to halve the response being measured. By Ki is commonly meant the dissociation constant of the complex between target and ligand, obtained from inhibition or displacement.
